# Experimental data from ChEMBL document CHEMBL1806466, “2-Amino-4-methyl-5-phenylethyl substituted-7-N-benzyl-pyrrolo[2,3-d]pyrimidines as novel antitumor antimitotic agents that also reverse tumor resistance” (Bioorg Med Chem, 2011).
# How the values were obtained:
# [1] = Cytotoxic activity against Pgp-deficient human MCF7/VP cells expressing MRP1 after 48 hrs by sulforhodamine B assay; format: functional, cell-based
# Outline: (§1)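 Cells plated at ~15% confluency and allowed 24 h to attach, then exposed to varying test concentrations for 48 h. Survival by SRB binding, reported as % decrease in binding versus ethanol solvent controls, mean of three wells. For NCI/ADR, exposure with 0 or 50 nM vinblastine; for MCF-7/VP, with 0 or 1 nM vincristine.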
# NCI-H23 = assay: Antitumor activity against human NCI-H23 cells after 48 hrs by sulforhodamine B assay; format: functional; settings: NCI-H23, 48 h
# Outline: (§2)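 NCI-60 screen, adherent lines: grown in RPMI 1640 with 5% FBS and 2 mM L-glutamine. Seeded at 5,000–40,000 cells/well by doubling time and preincubated 24 h at 37 °C, 5% CO2, with time-zero plates TCA-fixed. Five concentrations (10-fold or half-log) given for 48 h. Fixed with cold TCA (10% final), then SRB-stained and read at A515. GI50 is 50% reduction of net protein increase versus control.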
# A549 = assay: Antitumor activity against human A549 cells after 48 hrs by sulforhodamine B assay; format: functional; settings: A549, 48 h; outline: as §2
# CAKI-1 = assay: Antitumor activity against human Caki1 cells after 48 hrs by sulforhodamine B assay; format: functional; settings: CAKI-1, 48 h; outline: as §2
# MDA-MB-231 = assay: Antitumor activity against human MDA-MB-231 cells after 48 hrs by sulforhodamine B assay; format: functional; settings: MDA-MB-231, 48 h; outline: as §2
# HL-60(TB) = assay: Antitumor activity against human HL-60(TB) cells after 48 hrs by sulforhodamine B assay; format: functional; settings: HL-60, 48 h
# Outline: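 NCI-60 screen: cells grown in RPMI 1640 with 5% FBS and 2 mM L-glutamine, seeded at 5,000–40,000 cells/well and incubated 24 h at 37 °C, 5% CO2 before dosing. Five concentrations (10-fold or ½-log dilutions from DMSO stock), 48 h. Suspension cells fixed with 80% TCA (final 16%), stained with 0.4% SRB, A515 read. GI50 calculated against time-zero and control growth.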
# HOP-62 = assay: Antitumor activity against human HOP62 cells after 48 hrs by sulforhodamine B assay; format: functional; settings: HOP-62, 48 h; outline: as §2
# ACHN = assay: Antitumor activity against human ACHN cells after 48 hrs by sulforhodamine B assay; format: functional; outline: as §2
# SNB-75 = assay: Antitumor activity against human SNB75 cells after 48 hrs by sulforhodamine B assay; format: functional; settings: SNB-75, 48 h; outline: as §2
# [2] = target: Multidrug resistance-associated protein 1 (Homo sapiens, UniProt P33527); assay: Reversal of MRP1-mediated multidrug resistance in human MCF7/VP cells assessed as enhancement of cytotoxicity of vincristine after 48 hrs by sulforhodamine B assay; format: cell-based
# Outline: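 MCF-7/VP cells plated at ~15% confluency and allowed 24 h to attach. […] Survival by SRB binding. MRP1 Antagonism Score = % survival without vincristine / % survival with vincristine.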
# NCI/ADR-RES = assay: Antitumor activity against human NCI/ADR-RES cells after 48 hrs by sulforhodamine B assay; format: functional; outline: as §2
# DU-145 = assay: Antitumor activity against human DU145 cells after 48 hrs by sulforhodamine B assay; format: functional; settings: DU-145, 48 h; outline: as §2
# SF-295 = assay: Antitumor activity against human SF295 cells after 48 hrs by sulforhodamine B assay; format: functional; settings: SF-295, 48 h; outline: as §2
# HCT-116 = assay: Antitumor activity against human HCT116 cells after 48 hrs by sulforhodamine B assay; format: functional; settings: HCT-116, 48 h; outline: as §2
# Malme-3M = assay: Antitumor activity against human MALME-3M cells after 48 hrs by sulforhodamine B assay; format: functional; outline: as §2
# TK-10 = assay: Antitumor activity against human TK10 cells after 48 hrs by sulforhodamine B assay; format: functional; settings: TK-10, 48 h
# Outline: (§3)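 NCI-60 panel lines grown in RPMI 1640 with 5% FBS and 2 mM L-glutamine. Cells plated at 5,000–40,000/well by doubling time, given 24 h before drug, then exposed to five concentrations for 48 h at 37 °C. Time-zero plates fixed with TCA. Cells fixed with TCA, stained with 0.4% SRB, read at 515 nm. GI50 = 50% reduction in net protein increase versus control.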
# MCF7 = assay: Resistance factor, ratio of IC50 for drug-resistant […] human NCI/ADR cells expressing Pgp in absence of vinblastin to IC50 for drug-sensitive human MCF7 cells in presence of 50 nM vinblastin; format: functional
# HT-29 = assay: Antitumor activity against human HT-29 cells after 48 hrs by sulforhodamine B assay; format: functional; settings: HT-29, 48 h; outline: as §2
# OVCAR-5 = assay: Antitumor activity against human OVCAR5 cells after 48 hrs by sulforhodamine B assay; format: functional; settings: OVCAR-5, 48 h; outline: as §2
# [3] = Cytotoxic activity against drug-resistant […]-deficient human NCI/ADR cells expressing Pgp after 48 hrs by sulforhodamine B assay; format: functional, cell-based; settings: NCI/ADR-RES; outline: as §1
# HCT-15 = assay: Antitumor activity against human HCT15 cells after 48 hrs by sulforhodamine B assay; format: functional; settings: HCT-15, 48 h; outline: as §2
# SW-620 = assay: Antitumor activity against human SW620 cells after 48 hrs by sulforhodamine B assay; format: functional; settings: SW-620, 48 h; outline: as §2
# T47D = assay: Antitumor activity against human T47D cells after 48 hrs by sulforhodamine B assay; format: functional; outline: as §3
# OVCAR-8 = assay: Antitumor activity against human OVCAR8 cells after 48 hrs by sulforhodamine B assay; format: functional; settings: OVCAR-8, 48 h; outline: as §2
# BT-549 = assay: Antitumor activity against human BT549 cells after 48 hrs by sulforhodamine B assay; format: functional; settings: BT-549, 48 h; outline: as §2
# OVCAR-4 = assay: Antitumor activity against human OVCAR4 cells after 48 hrs by sulforhodamine B assay; format: functional; settings: OVCAR-4, 48 h; outline: as §2
# EKVX = assay: Antitumor activity against human EKVX cells after 48 hrs by sulforhodamine B assay; format: functional; outline: as §2
# SK-MEL-5 = assay: Antitumor activity against human SK-MEL-5 cells after 48 hrs by sulforhodamine B assay; format: functional; settings: SK-MEL-5, 48 h; outline: as §2
# U-251 = assay: Antitumor activity against human U251 cells after 48 hrs by sulforhodamine B assay; format: functional; settings: U-251, 48 h; outline: as §3
# Chain of Multidrug resistance-associated protein 1 (P33527 whole entry): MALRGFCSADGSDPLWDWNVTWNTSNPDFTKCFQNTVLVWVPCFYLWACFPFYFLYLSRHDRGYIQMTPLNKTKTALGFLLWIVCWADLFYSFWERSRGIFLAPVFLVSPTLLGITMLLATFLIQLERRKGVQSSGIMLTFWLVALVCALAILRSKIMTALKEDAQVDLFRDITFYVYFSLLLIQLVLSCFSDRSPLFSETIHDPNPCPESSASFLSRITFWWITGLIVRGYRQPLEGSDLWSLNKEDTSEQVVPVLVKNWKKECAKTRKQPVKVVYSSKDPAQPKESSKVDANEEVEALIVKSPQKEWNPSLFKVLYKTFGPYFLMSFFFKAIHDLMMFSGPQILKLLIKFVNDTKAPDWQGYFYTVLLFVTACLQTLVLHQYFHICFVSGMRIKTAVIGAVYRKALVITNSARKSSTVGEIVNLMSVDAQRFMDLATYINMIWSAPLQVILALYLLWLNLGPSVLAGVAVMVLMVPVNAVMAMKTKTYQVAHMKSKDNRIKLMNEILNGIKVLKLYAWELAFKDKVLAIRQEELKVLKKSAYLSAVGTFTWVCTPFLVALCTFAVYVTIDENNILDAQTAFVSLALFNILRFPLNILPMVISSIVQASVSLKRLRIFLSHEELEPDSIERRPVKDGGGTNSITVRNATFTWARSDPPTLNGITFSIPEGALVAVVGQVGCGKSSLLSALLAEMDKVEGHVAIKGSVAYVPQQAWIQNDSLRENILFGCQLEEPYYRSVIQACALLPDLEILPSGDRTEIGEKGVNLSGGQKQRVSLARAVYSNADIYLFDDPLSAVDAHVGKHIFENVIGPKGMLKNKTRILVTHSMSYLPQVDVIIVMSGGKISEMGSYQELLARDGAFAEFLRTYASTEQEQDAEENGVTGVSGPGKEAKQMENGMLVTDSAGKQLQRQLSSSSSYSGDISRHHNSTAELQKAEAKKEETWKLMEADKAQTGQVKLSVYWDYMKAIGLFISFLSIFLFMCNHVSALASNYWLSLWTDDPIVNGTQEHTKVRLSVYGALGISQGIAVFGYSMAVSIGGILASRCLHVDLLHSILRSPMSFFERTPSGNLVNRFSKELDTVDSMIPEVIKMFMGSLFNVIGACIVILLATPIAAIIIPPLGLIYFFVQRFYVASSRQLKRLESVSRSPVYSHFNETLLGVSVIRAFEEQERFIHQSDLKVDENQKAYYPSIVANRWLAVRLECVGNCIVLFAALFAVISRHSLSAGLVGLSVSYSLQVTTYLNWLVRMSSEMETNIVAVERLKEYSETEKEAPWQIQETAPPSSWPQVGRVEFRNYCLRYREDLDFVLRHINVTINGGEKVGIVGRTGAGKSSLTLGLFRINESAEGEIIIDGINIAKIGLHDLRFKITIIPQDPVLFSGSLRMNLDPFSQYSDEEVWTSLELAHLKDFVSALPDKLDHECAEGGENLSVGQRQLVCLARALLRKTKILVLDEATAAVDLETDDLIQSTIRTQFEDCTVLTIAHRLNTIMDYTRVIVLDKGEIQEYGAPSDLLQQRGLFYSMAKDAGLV
compound,measurement,setting,value
COc1cc(CCc2cn(Cc3ccccc3)c3nc(N)nc(C)c23)c(OC)c(OC)c1OC,IC50,[1],9 µM
same,GI50,NCI-H23,3.61 µM
same,GI50,A549,5.33 µM
same,GI50,CAKI-1,2.5 µM
same,GI50,MDA-MB-231,3.69 µM
same,GI50,HL-60(TB),2.06 µM
same,GI50,HOP-62,3.96 µM
same,GI50,ACHN,9.36 µM
same,GI50,SNB-75,2.25 µM
same,Activity,[2],Not Active
same,GI50,NCI/ADR-RES,2.02 µM
same,GI50,DU-145,2.5 µM
same,GI50,SF-295,1.39 µM
same,GI50,HCT-116,3.68 µM
same,GI50,Malme-3M,10.4 µM
same,GI50,TK-10,7.62 µM
same,Ratio IC50,MCF7,0.29
same,GI50,HT-29,3.6 µM
same,GI50,OVCAR-5,11.9 µM
same,IC50,[3],7 µM
same,GI50,HCT-15,3.2 µM
same,GI50,SW-620,3.19 µM
same,GI50,T47D,1.69 µM
same,GI50,OVCAR-8,4.71 µM
same,GI50,BT-549,9.75 µM
same,GI50,OVCAR-4,8.83 µM
same,GI50,EKVX,7.73 µM
same,GI50,SK-MEL-5,1.46 µM
same,GI50,U-251,3.93 µM
